The record followed here is PMC9826439 (Chemistry (Weinheim an Der Bergstrasse, Germany), 2022).

In test [1] the target is human cathepsin L (Homo sapiens, UniProt P07711). Nature of the test: Cathepsin L inhibition assay. The test is classed as biochemical. The following applies: ratio of k inac/K i values. A digest of the protocol: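 Commercial human cathepsin; inactivation progress curves recorded for 60 min at five test-compound concentrations, in duplicate. pNA substrates were read at 405 nm (cuvette) and AMC substrates at λex 360/λem 460 nm. kobs came from a non-linear progress-curve fit, and kinac/Ki from a kobs vs [I] fit corrected by [S]/Km. Remaining activity was taken at 5 μM. SR is the ratio of rhodesain to cathepsin kinac/Ki.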

For test [2], the target named is rhodesain-like proteases (TbCatLs) in T. b. brucei cell lysate (Trypanosoma brucei brucei, UniProt P14658). Kind of test: Competition profiling assay with ABP 7, T. b. brucei cell lysate. The test is classed as biochemical. The following applies: T. b. brucei cell lysate 80 μg protein; inhibitor 0.016–10 μM, then ABP 7 5 μM.
Test [3] concerns the target rhodesain (Trypanosoma brucei rhodesiense, UniProt Q95PM0). The following applies: E-64 15 µM preincubated 37 °C 15 min, then ABP 7 15 µM.

Sequence of rhodesain-like proteases (TbCatLs) in T. b. brucei cell lysate (P14658 126-450): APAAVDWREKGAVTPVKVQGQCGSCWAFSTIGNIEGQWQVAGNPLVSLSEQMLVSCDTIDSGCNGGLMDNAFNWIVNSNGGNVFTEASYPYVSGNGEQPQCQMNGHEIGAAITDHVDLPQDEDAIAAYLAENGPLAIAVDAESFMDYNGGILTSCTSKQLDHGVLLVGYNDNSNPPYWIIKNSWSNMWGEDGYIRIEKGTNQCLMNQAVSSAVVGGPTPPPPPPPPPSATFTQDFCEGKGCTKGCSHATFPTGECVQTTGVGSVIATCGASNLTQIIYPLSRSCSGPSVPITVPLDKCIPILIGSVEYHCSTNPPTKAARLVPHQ
Sequence of rhodesain (Q95PM0 126-340 limits assumed): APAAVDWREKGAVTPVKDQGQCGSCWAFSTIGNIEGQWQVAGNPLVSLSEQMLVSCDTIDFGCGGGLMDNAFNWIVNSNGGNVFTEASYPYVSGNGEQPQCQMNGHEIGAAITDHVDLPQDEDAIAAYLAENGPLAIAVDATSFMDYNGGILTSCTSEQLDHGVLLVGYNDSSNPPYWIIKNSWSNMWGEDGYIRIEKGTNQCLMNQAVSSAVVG
Sequence of human cathepsin L (P07711 114-333): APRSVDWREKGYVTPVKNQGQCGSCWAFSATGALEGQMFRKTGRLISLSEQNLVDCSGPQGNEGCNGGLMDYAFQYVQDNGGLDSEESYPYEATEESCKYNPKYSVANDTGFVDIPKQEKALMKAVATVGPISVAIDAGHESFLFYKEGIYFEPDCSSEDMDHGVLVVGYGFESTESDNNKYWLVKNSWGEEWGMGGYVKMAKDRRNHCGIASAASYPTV

`Cc1ccc(C[C@H](NC(=O)OC(C)(C)C)C(=O)NC/C=C/S(=O)(=O)c2ccccc2)cc1` [Compound 2, (S,E)‐tert‐Butyl 1‐oxo‐1‐(3‐(phenylsulfonyl)allylamino)‐3‐p‐tolylpropan‐2‐ylcarbamate]: in test [1], the “selectivity ratio (SR rhodesain/cathepsin L)” value worked out at 23.8. Besides, the “concentration at which significantly lowered ABP 7 labeling signal was observed” value in test [2] was found to be 80 nM.

With `CC(C)C[C@H](NC(=O)[C@H]1O[C@@H]1C(=O)O)C(=O)NCCCCN=C(N)N` [E‐64], the “generation of the fluorescent rhodesain-7 adduct” value in test [3] was “completely abolished”.
